Measured values reported in PMC6644768 (ACS Omega, 2018).

Key:
Type in all cases: cell-based
ROS in HeLa cells = experiment: Intracellular ROS by DCFDA dye; conditions: 6 h, control 2.4 ± 0.1
tubulin in HeLa cells = experiment: Soluble and polymeric tubulin in cells by western blot; conditions: 25 nM, control 2.1 ± 0.4
A549 cells [1] = experiment: IC50 determination, sulforhodamine B assay, A549; conditions: A549 cell line, 24 h
How it was run: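 A549 cells (F-12K medium, 10% FBS) plated at 10 000 cells/well and grown 24 h, then exposed to a range of test compound concentrations for 24 h. Sulforhodamine B read-out: fixation in 50% TCA for 1 h at 4 °C, then 0.4% dye in 1% acetic acid for 1 h, 1% acetic acid washes, and solubilization in 10 mM Tris pH 10.0. Absorbance read at 520 nm. IC50 from nonlinear regression, three independent determinations.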

MCF-7 cells = experiment: IC50 determination, sulforhodamine B assay, MCF-7; conditions: MCF-7, one cell cycle
How it was run: (§1)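 Sulforhodamine B proliferation assay as run for A549, but with cells exposed to test compound for one cell cycle. Read-out: TCA fixation, dye binding, Tris solubilization, absorbance at 520 nm. IC50 fitted by nonlinear regression; each cell line determined three times independently. Culture media: HeLa and MCF-7 in Eagle's MEM; L929 and B16F10 in DMEM; MCF 10A in DMEM/F12K with 10% FBS, EGF, hydrocortisone and insulin.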

MCF 10A cells = experiment: IC50 determination, sulforhodamine B assay, MCF 10A; conditions: one cell cycle
How it was run: as §1

HeLa cells [2] = experiment: Mitotic index by Hoechst 33258 staining; conditions: 20 nM; control 3 ± 0.6
How it was run: (§2)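 HeLa cells exposed to 75 and 200 nM test compound or 20 nM reference agent for 12 h. Cells immunostained for phospho-histone H3 (Ser10), with DNA counterstained by Hoechst 33258. Mitotic index scored either from DNA morphology or as phospho-H3-positive cells. Experiment performed three times; error given as standard deviation.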

HeLa cells [3] = experiment: Mitotic index by phospho-histone H3 staining; conditions: 20 nM; control 3 ± 0.2
How it was run: as §2

HeLa cells [4] = experiment: PI staining of dead cells; conditions: 20 nM, 24 h; control 6%
How it was run: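 HeLa cells on coverslips (2.5 × 10^4 cells/well, 24 h) given vehicle (0.1% DMSO), 75 or 200 nM test compound, or 20 nM reference agent for 24 h. Plates centrifuged at 2500 rpm for 15 min and washed in PBS. Cells stained with propidium iodide for 15 min at room temperature in the dark and imaged. PI-positive cells counted as a percentage. Two independent sets.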

A549 cells [5] = experiment: Scratch wound healing assay; conditions: 100 nM

OO [Compound H2O2, H2O2]
fluorescence intensity of DCFDA per cell (ROS in HeLa cells; 100 μM): 4.5 ± 0.2

CC[C@]1(O)C[C@@H]2CN(CCc3c([nH]c4ccccc34)[C@@](C(=O)OC)(c3cc4c(cc3OC)N(C)[C@H]3[C@@](O)(C(=O)OC)[C@H](OC(C)=O)[C@]5(CC)C=CCN6CC[C@]43[C@@H]65)C2)C1 [vinblastine]
ratio of polymeric to soluble tubulin (tubulin in HeLa cells): 1.4 ± 0.9

COc1ccc(/C=C\c2cc(OC)c(OC)c(OC)c2)cc1O [CA-4, combretastatin A-4]
IC50 (A549 cells [1]): 112 ± 7 nM
IC50 (MCF-7 cells): 18 ± 3 nM
IC50 (MCF 10A cells): 144 ± 31 nM
mitotic index, Hoechst staining (HeLa cells [2]): 40 ± 1.2
mitotic index, phospho-histone staining (percentage of mitotic cells) (HeLa cells [3]): 38 ± 0.3%
PI-stained positive cells (HeLa cells [4]): 87%
fluorescence intensity of DCFDA per cell (ROS in HeLa cells; 20 nM): 3.6 ± 0.4
inhibition of migration of A549 cells (A549 cells [5]; 10 h): 77 ± 5%
rate of migration (A549 cells [5]; vehicle 3 ± 0.7): 0.4 ± 0.2 μm/h
